Experimental findings from ChEMBL document CHEMBL4261571, “Development of highly active anti-Pneumocystis bisbenzamidines: insight into the influence of selected substituents on the in vitro activity” (Medchemcomm, 2017) are described below.

Activity calls are given as the source filed them. No cut-off for these calls is given here.

A short description of assay [1]: Cytotoxicity against rat L2 cells assessed as decrease in cell viability after 24 to 72 hrs by ATP-based luciferin-luciferase assay. An outline of the steps: (§1)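 A549 cells in DMEM and L2 cells in F12, each with 10% fetal calf serum, 1% MEM vitamins and 1% NEAA, were plated at 2 × 10^5/ml and grown to confluence. They were exposed first to 100 µg/ml, then to 100, 10, 1 and 0.1 µg/ml, for 24, 48 and 72 h in duplicate wells. Cells were lysed with 0.1 M NaOH and ATP was read by luciferin-luciferase luminescence. IC50 came from linear regression of % ATP reduction.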

For assay [2], the system named is Pneumocystis carinii. Description: Antipneumocystis activity against Pneumocystis carinii at 100 ug/ml after 24 to 72 hrs by ATP-based luciferin-luciferase assay. Type of assay: functional, organism-based. In a few lines: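 Single high-dose screen at 100 µg/ml against rat-derived, cryopreserved P. carinii in RPMI 1640 at 36 °C, 5% CO2, read at 24, 48 and 72 h. ATP was measured by luminescence after background subtraction, with triplicate wells of duplicate assays averaged. % ATP reduction was calculated relative to media control. Controls were media, DMSO vehicle, ampicillin 10 µg/ml and pentamidine isethionate 1 µg/ml.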

The subject of assay [3] is A549. Kind of assay: Cytotoxicity against human A549 cells assessed as decrease in cell viability after 24 to 72 hrs by ATP-based luciferin-luciferase assay. An outline of the steps: as §1
Assay [4] has as its system Pneumocystis carinii. Kind of assay: Antipneumocystis activity against Pneumocystis carinii after 24 to 72 hrs by ATP-based luciferin-luciferase assay. The assay is classed as functional, organism-based. An outline of the steps: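 P. carinii from immunosuppressed rat lungs (methylprednisolone 20 mg/kg s.c. weekly) was cryopreserved. It was exposed to compounds diluted in RPMI 1640 at 36 °C, 5% CO2, for 24, 48 and 72 h. ATP was measured by luciferin-luciferase luminescence after background subtraction. Triplicate wells of duplicate assays were averaged. % ATP reduction was calculated against media control, and IC50 came from linear regression.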

In assay [5] the target is Luciferin 4-monooxygenase (Photinus pyralis) (UniProt P08659). Description: Effect on luciferin/firefly luciferase reaction assessed as quench effect at 100 ug/ml.
Sequence of Luciferin 4-monooxygenase (Photinus pyralis) (P08659 whole entry): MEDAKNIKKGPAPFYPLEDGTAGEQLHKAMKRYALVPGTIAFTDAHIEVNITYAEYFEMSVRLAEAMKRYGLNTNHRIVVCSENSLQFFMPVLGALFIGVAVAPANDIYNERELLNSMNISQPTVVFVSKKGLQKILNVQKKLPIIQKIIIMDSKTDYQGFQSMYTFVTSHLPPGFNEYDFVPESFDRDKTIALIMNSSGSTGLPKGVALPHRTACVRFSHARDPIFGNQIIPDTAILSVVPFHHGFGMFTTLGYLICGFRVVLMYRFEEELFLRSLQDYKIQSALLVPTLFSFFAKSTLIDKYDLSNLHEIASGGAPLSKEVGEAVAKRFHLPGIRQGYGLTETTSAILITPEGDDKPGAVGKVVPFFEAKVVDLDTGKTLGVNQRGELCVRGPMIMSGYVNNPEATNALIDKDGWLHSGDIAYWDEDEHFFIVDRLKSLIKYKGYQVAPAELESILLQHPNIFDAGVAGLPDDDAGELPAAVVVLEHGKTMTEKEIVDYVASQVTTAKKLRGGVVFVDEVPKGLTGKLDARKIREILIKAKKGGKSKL

Usually IC50 stands for the concentration that inhibits the measured activity by half. In the case of `N=C(N)c1ccc(NC(=O)CSCC(=O)Nc2ccc(C(=N)N)cc2)cc1`, the values for the IC50 in assay [1], in assay [3] and in assay [4] were more than 100 µM, more than 100 µM and 0.568 µM, respectively. For the same compound, the result in assay [2] was Active. Also, the outcome in assay [5] was inactive.
Consider `N=C(N)c1ccc(NCCOCCNc2ccc(C(=N)N)cc2[N+](=O)[O-])c([N+](=O)[O-])c1`, for which the IC50 in assay [1] is more than 100 µM; in assay [3] it was more than 100 µM; in assay [4] it was 0.062 µM. Moreover, the outcome in assay [2] was Active. In addition, in assay [5], the result was inactive.
On to `Cc1cc(C(=N)N)cc(C)c1OCCN(CCOc1c(C)cc(C(=N)N)cc1C)S(=O)(=O)c1ccccc1`, for which the IC50 in assay [1] was more than 100 µM; in assay [3], more than 100 µM; in assay [4], 1.52 µM. For the same compound, in assay [2], the result was Active. Also, the result in assay [5] was inactive.
On to `N=C(N)c1ccc(SCCOCCSc2ccc(C(=N)N)cc2)cc1`, for which the IC50 in assay [1] was 26.4 µM; in assay [3] it was 50.9 µM; in assay [4], less than 0.223 µM. The result in assay [2] was Active. For the same compound, the result in assay [5] was inactive.
Taken in the same sequence, the figures for `N=C(N)c1ccc(OCCOCCOc2ccc(C(=N)N)cc2N)c(N)c1` were more than 100 µM, more than 100 µM, 0.011 µM, “Active” and “inactive”.
The matching figures for `CCN(CCOc1ccc(C(=N)N)cc1)CCOc1ccc(C(=N)N)cc1`: more than 100 µM, more than 100 µM, less than 0.209 µM, “Active” and “inactive”.
Taken in the same sequence, the figures for `N=C(N)c1ccc(NC(=O)COCC(=O)Nc2ccc(C(=N)N)cc2)cc1` were more than 100 µM, more than 100 µM, 0.146 µM, “Active” and “inactive”.
Take `CCCCNC(=N)c1ccc(CN2CCN(Cc3ccc(C(=N)NCCCC)cc3)CC2)cc1`: the figures for the 50% inhibitory concentration (IC50) in assay [1], in assay [3] and in assay [4] were more than 100 µM, more than 100 µM and 0.083 µM, respectively. Moreover, the result in assay [2] was Active. The result in assay [5] was inactive.
For the compound `CN(C(=O)CCCCC(=O)N(C)c1ccc(C(=N)N)cc1)c1ccc(C(=N)N)cc1`, the figures for the IC50 in assay [1], in assay [3] and in assay [4] were more than 100 µM, more than 100 µM and 0.012 µM, respectively. The result in assay [2] was Active. For the same compound, the result in assay [5] was inactive.
As for `c1cc(C2=NCCN2)ccc1SCCOCCSc1ccc(C2=NCCN2)cc1`, the IC50 in assay [1] is more than 100 µM; in assay [3], 30.6 µM; in assay [4], 0.01 µM. Further, in assay [2], the outcome was Active. The result in assay [5] was inactive.
For `N=C(N)c1ccc(OCCCCCOc2ccc(C(=N)N)cc2)cc1` [PENTAMIDINE], the concentration for half-maximal inhibition (IC50) in assay [1] is 33.8 µM.
On to `N=C(N)c1ccc(NCCOCCNc2ccc(C(=N)N)cc2N)c(N)c1`, for which the IC50 was more than 100 µM in assay [1], more than 100 µM in assay [3] and less than 0.175 µM in assay [4]. Further, the outcome in assay [2] was Active. In assay [5], the Activity was found to be 15%.
Take `CCCNC(=N)c1ccc(CN2CCN(Cc3ccc(C(=N)NCCC)cc3)CC2)cc1`: the IC50 was more than 100 µM in assay [1], more than 100 µM in assay [3] and 1.69 µM in assay [4]. The result in assay [2] was Active. Also, the outcome in assay [5] was inactive.
With `C/N=C(\NC)c1ccc(CN2CCN(Cc3ccc(/C(=N/C)NC)cc3)CC2)cc1`, the result in assay [2] was inactive.
For the compound `CN(C(=O)CCCC(=O)N(C)c1ccc(C(=N)N)cc1)c1ccc(C(=N)N)cc1`, the IC50 is more than 100 µM in assay [1], more than 100 µM in assay [3] and 0.303 µM in assay [4]. The result in assay [2] was Active. The outcome in assay [5] was inactive.
As to `CN(C(=O)CCC(=O)N(C)c1ccc(C(=N)N)cc1)c1ccc(C(=N)N)cc1`, the IC50 was more than 100 µM in assay [1], more than 100 µM in assay [3] and 0.076 µM in assay [4]. Also, the result in assay [2] was Active. Further, the result in assay [5] was inactive.
With `CCCCCNC(=N)c1ccc(CN2CCN(Cc3ccc(C(=N)NCCCCC)cc3)CC2)cc1`, the figures for the 50% inhibitory concentration (IC50) in assay [1], in assay [3] and in assay [4] were more than 100 µM, more than 100 µM and 0.041 µM, respectively. In assay [2], the outcome was Active. The result in assay [5] was inactive.
Take `COc1cc(C(=N)N)cc(Br)c1OCCCCCOc1c(Br)cc(C(=N)N)cc1OC`: the IC50 in assay [1] is 29.5 µM; in assay [3], 26.3 µM; in assay [4], 0.036 µM. Also, the result in assay [2] was Active. For the same compound, the outcome in assay [5] was inactive.
Turning to `N=C(N)c1ccc(CN2CCN(Cc3ccc(C(=N)N)cc3)CC2)cc1`, the half-maximal inhibitory concentration (IC50) was more than 100 µM in assay [1], more than 100 µM in assay [3] and 0.109 µM in assay [4]. For the same compound, the result in assay [2] was Active. Also, the result in assay [5] was inactive.
Take `Cc1cc(C(=N)N)cc(C)c1OCCCCCOc1c(C)cc(C(=N)N)cc1C`: the IC50 is 19 µM in assay [1], 32.2 µM in assay [3] and less than 0.213 µM in assay [4]. Besides, the result in assay [2] was Active. The outcome in assay [5] was inactive.
Taken in the same sequence, the figures for `N=C(N)c1ccc(OCCOCCOc2ccc(C(=N)N)cc2[N+](=O)[O-])c([N+](=O)[O-])c1` were 176 µM, more than 100 µM, 0.014 µM, “Active” and “inactive”.
The matching figures for `Cc1cc(C(=N)N)cc(C)c1OCCOCCOc1c(C)cc(C(=N)N)cc1C`: 16.7 µM, 75.8 µM, 0.175 µM, “Active” and “inactive”.
